Results from ChEMBL document CHEMBL1153226, “Isoxazolopyridone derivatives as allosteric metabotropic glutamate receptor 7 antagonists” (Bioorg Med Chem Lett, 2010).
In brackets after ≈: the same amount, converted by molar mass.

Legend:
[1] = target: Metabotropic glutamate receptor 7 (Rattus norvegicus, UniProt P35400); experiment: Antagonist activity at rat mGluR7 expressed in CHO cells assessed as inhibition of LAP-induced intracellular calcium mobilization by FLIPR; format: functional, cell-based
Sequence of Metabotropic glutamate receptor 7 (P35400 whole entry): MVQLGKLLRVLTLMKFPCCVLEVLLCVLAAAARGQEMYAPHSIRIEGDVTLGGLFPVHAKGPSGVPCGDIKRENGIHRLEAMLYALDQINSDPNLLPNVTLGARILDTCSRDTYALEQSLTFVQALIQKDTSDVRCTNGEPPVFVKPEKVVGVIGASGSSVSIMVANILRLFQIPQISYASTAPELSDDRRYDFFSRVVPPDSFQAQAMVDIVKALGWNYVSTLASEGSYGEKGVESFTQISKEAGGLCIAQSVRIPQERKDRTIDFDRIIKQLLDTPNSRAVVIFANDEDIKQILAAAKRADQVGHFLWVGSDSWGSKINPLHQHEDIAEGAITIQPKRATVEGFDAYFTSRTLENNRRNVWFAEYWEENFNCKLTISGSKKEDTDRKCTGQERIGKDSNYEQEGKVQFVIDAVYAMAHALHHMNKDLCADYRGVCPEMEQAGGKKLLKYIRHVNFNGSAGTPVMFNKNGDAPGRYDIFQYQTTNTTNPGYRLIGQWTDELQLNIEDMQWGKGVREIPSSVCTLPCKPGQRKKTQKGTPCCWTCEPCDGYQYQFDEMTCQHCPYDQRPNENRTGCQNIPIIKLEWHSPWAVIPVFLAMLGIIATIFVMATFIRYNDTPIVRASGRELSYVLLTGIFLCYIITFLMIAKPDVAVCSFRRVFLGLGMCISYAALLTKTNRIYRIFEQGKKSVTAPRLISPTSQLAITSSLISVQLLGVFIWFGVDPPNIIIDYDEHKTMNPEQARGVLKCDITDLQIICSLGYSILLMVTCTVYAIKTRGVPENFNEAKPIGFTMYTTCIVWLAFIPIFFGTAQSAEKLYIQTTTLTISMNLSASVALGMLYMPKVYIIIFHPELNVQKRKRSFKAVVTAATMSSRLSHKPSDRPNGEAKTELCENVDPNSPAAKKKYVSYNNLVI
Method in brief: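 CHO cells co-expressing mGluR7 and Gα15 were challenged with L-AP, and Ca2+ mobilization was read. IC50 was calculated from inhibition curves as the mean of at least two independent assays.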

[2] = Oral bioavailability in Sprague-Dawley rat at 10 mg/kg; format: ADME, organism-based; conditions: in vivo, 3 mg/kg, in the assay text read “3 mg/kg” for “10 mg/kg”
Method in brief: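 Male SD rats (n = 3) were given a single iv dose of 1 mg/kg in PEG400/EtOH/H2O (50:10:40), or an oral gavage dose as a 0.5% methylcellulose aqueous suspension. Blood was sampled at multiple times up to 8 h. Plasma was deproteinized with ethanol containing internal standard. Values are means.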

[3] = Plasma concentration in Sprague-Dawley rat at 2 mg/kg, po after 0.5 hrs; format: ADME, organism-based; parameters: dose 2 mg/kg, route oral
[4] = AUC in Sprague-Dawley rat at 1 mg/kg, iv and 3 mg/kg, po; conditions: plasma
[5] = Ratio of drug level in brain to plasma in Sprague-Dawley rat at 10 mg/kg, po after 2 hrs; format: ADME, organism-based; parameters: dose 10 mg/kg, route oral; conditions: read-out: BPR
Method in brief: (§1)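 Male Sprague-Dawley rats (7–10 weeks, 200–400 g, n = 3) were dosed orally at 10 mg/kg as a 0.5% methylcellulose suspension. Aortic blood was taken under isoflurane at 0.5 and 2 h, and brain at 2 h. Plasma and brain homogenate were deproteinized with threefold ethanol plus internal standard and analysed by LC–MS/MS against a relative calibration curve. B/P = brain (nmol/g) / plasma level.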

[6] = Solubility at pH 7.4; format: physicochemical; conditions: buffer
[7] = Plasma concentration in Sprague-Dawley rat at 10 mg/kg, po after 0.5 hrs; format: ADME, organism-based; parameters: dose 10 mg/kg, route oral; method in brief: as §1
[8] = Plasma clearance in Sprague-Dawley rat at 1 mg/kg, iv and 3 mg/kg, po

SMILES | IC50 [1] | further results
COc1ccc(-c2cc3onc(-c4ccccc4)c3c(=O)n2C)cc1 | 22 nM | –
Cn1c(-c2ccc3c(c2)OCO3)cc2onc(-c3ccccc3)c2c1=O | 26 nM | –
COc1ccc(-c2noc3cc(-c4ccccc4)n(C)c(=O)c23)cc1 | 29 nM | –
Cn1c(-c2ccccc2)cc2onc(-c3ccncc3)c2c1=O | 101 nM | –
CN(C)c1ccc(-c2cc3onc(-c4ccccc4)c3c(=O)n2C)cc1 | 140 nM | –
COc1ccc(-c2cc3onc(-c4ccncc4)c3c(=O)n2C)cc1 | 26 nM | bioavailability [2]: 65%; concentration at 0.5 h [3]: 3.9 µM; AUC [4]: 0.71 µM·h; Kp at 2 h [5]: 1; solubility [6]: 3.3 µg/mL (≈ 9.9 µM); concentration at 0.5 h [7]: 5.1 µM; clearance [8]: 1 mL/min/kg
CN(C)c1cccc(-c2cc3onc(-c4ccccc4)c3c(=O)n2C)c1 | 31 nM | –
Cn1c(-c2cccc(C(F)(F)F)c2)cc2onc(-c3ccccc3)c2c1=O | 96 nM | –
COc1ccc(-c2cc3onc(-c4ccccc4)c3c(=O)n2C)cc1F | 210 nM | –
COc1cccc(-c2noc3cc(-c4ccccc4)n(C)c(=O)c23)c1 | 12 nM | –
CCCc1ccc(-c2cc3onc(-c4ccccc4)c3c(=O)n2C)cc1 | 150 nM | –
COc1ccccc1-c1noc2cc(-c3ccccc3)n(C)c(=O)c12 | 21 nM | –
Cc1ccc(-c2cc3onc(-c4ccccc4)c3c(=O)n2C)cc1 | 51 nM | –
Cn1c(-c2ccc(F)cc2)cc2onc(-c3ccccc3)c2c1=O | 72 nM | –
Cn1c(-c2ccccc2)cc2onc(-c3ccccc3)c2c1=O | 20 nM | solubility [6]: 0.17 µg/mL (≈ 0.562 µM)
Cn1c(-c2ccccc2)cc2onc(-c3cccnc3)c2c1=O | 240 nM | –
Cn1c(-c2ccccc2)cc2onc(-c3ccccn3)c2c1=O | 1000 nM | –
CCn1c(-c2ccccc2)cc2onc(-c3ccccc3)c2c1=O | 910 nM | –
CC(C)n1c(-c2ccccc2)cc2onc(-c3ccccc3)c2c1=O | > 10000 nM | –
CC(C)Oc1ccc(-c2cc3onc(-c4ccccc4)c3c(=O)n2C)cc1 | > 10000 nM | –
COc1ccc(-c2cc3onc(-c4ccccc4)c3c(=O)n2C)cc1Br | 580 nM | –
